DNA FID counter-1: fluorescent intercalator displacement, NS3 helicase counter-screen | DNA fluorescent intercalator displacement, fluorescence | hit rate 0.17% among 290,000 | AID 1845 | inhibition, % at 7.9 µM;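 also: 0% = vehicle and 100% = reference compound; higher means more ethidium bromide displaced from hairpin DNA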
FGF22 binding: binders of recombinant human FGF22 by thermal shift; hit rate 1.5% among 340,000; AID 651658; activity (Tm shift, normalised), % at 9.99 µM; Q9HCT0; SYPRO orange fluorescence; percent of sucrose octasulfate shift, DMSO zero;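 active = mean Tm shift, scaled 0 neutral to 100 positive control, at about 1.3% or above, every replicate too, limit read from the data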
Target sequence (Q9HCT0 whole entry, looked up): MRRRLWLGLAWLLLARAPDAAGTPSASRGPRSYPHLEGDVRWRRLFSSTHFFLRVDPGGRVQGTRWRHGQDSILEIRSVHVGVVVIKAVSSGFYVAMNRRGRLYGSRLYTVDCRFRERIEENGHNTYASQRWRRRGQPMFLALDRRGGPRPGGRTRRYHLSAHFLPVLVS
NS3 helicase inh: HCV NS3 helicase inhibition; NS3 helicase DNA unwinding, Cy5 molecular beacon fluorescence; inhibition, % at 10.9 µM; hit rate 0.56% among 290,000;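 active = inhibition above the mean of all tested compounds plus 3 SD, set per campaign, cut at about 35% in these data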;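 also: 0% = DMSO wells and 100% = thioflavine S control wells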
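System: HCV NS3 helicase fragment; control set: DMSO and thioflavine S; technique: Cy5 fluorescence at 0 and 60 min, beacon hairpin quenching; reagent: beacon DNA duplex substrate plus ATP; replicates: singlicate; schedule: 1 h reaction at 25 °C, ATP-initiated; medium: MOPS buffer pH 6.5 with MgCl2, DTT, Tween20, BSA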
ZTA counter: ZTA (EBV) inhibition in EBNA-1 counter-screen; P03206; ZTA-DNA binding, fluorescence polarization; inhibition, % at 11 µM; hit rate 0.15% among 320,000; in the data active = inhibition above about 33%
Target sequence (P03206 whole entry, looked up): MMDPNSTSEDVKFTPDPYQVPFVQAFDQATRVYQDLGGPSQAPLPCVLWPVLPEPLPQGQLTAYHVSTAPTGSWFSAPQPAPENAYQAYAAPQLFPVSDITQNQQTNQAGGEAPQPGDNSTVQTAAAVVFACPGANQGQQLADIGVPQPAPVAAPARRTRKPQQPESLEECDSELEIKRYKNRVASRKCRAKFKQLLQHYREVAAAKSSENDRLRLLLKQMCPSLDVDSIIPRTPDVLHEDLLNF
NR3A LBD binder: modulators (binders) of human NR3A ligand-binding domain. NR3A LBD differential scanning fluorimetry, Tm shift; 0% = protein alone, 100% = glycine-bound protein. Tm shift relative to glycine control, % at 25 µM. hit rate 2.5% among 340,000. AID 1259313;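 active = melting temperature shift of at least 10% of the positive control shift, at one fixed dose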
EBNA-1 inh: blocks EBNA-1 binding to DNA; EBNA-1 DNA binding, fluorescence polarization; hit rate 0.34% among 300,000; AID 1950; inhibition, % at 14.8 µM; in the data active = inhibition above about 28%
NS3 helicase cf: HCV NS3 helicase inhibition, confirmation assay | shares compounds with NS3 helicase inh | NS3 helicase DNA unwinding, Cy5 molecular beacon fluorescence | inhibition, % at 10.9 µM | hit rate 31% among 1,600 | AID 1943;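 active = inhibition above the mean of all tested compounds plus 3 SD, cutoff set per campaign, cut at about 36% in these data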
DNA FID counter-2: counter-screen for HCV NS3 helicase inhibitors: DNA intercalator displacement; shares compounds with NS3 helicase inh; DNA fluorescent intercalator displacement, fluorescence; inhibition, % at 7.9 µM; hit rate 4% among 1,600; AID 1945;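 also: 0% = vehicle and 100% = reference compound; higher means more displacement of ethidium bromide from the DNA hairpin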
FID counter DR: displaces fluorescent intercalator from DNA, HCV helicase counter-screen. shares compounds with NS3 helicase inh. fluorescent intercalator displacement from DNA, fluorescence. IC50, µM. 120 tested, under 10 active. AID 2172; call rule not given here
An asterisk follows results filed as active; i = inactive; . = no result given; ! = not confirmed by another sample. A selection: hits, their analogues and other compounds. The true share with any hit is near 3.6%. Rule as the data show it, unless noted: active = inhibition above about 37%; inactive = the rest.

SMILES	DNA FID counter-1	FGF22 binding	NS3 helicase inh	ZTA counter	NR3A LBD binder	EBNA-1 inh	NS3 helicase cf	DNA FID counter-2	others
O=C1NC(=S)N(Cc2ccco2)C(=O)/C1=C\c1cccs1	-6	.	52*	.	.	.	77*	21
COC(=O)[C@@H]1[C@@H](CO)[C@@H]2Cn3c(ccc(-c4cccc(F)c4)c3=O)[C@H]1N2C(=O)CC1CC1	.	0	.	.	.	.	.	.
COc1cccc(N2CCN(Cc3ccc(Cl)cc3)CC2)c1	-3	0	-7	8	-2	6	.	.
CC(=O)c1ccc2c(c1)C1C(Cl)C(Sc3ccccc3[N+](=O)[O-])CC1C(C(=O)O)N2 (centres undefined)	-3	.	41*	-9	8	-16	52*	7
O=C1NC(=S)N(c2ccccc2)C(=O)/C1=C/c1ccco1	-7	1	41*	21	-1	5	69*	0
O=C(Cc1ccccn1)N1CCCCN2[C@@H](CO)[C@@H](c3ccc(-c4ccc(F)cc4)cc3)[C@@H]2C1	.	-1	.	.	.	.	.	.
COc1ccc(N2CCN(Cc3nc4ccccc4[nH]3)CC2)cc1	-14	0	38*	-14	-2	-9	-11	-2
CCCN1[C@@H]2c3ccc(-c4ccccc4)c(=O)n3C[C@H]1[C@H](CO)[C@H]2C(=O)OC	.	0	.	.	.	.	.	.
COc1ccc(-c2ccc([C@H]3[C@H]4CN(C(=O)Cc5ccccc5)CCCCN4[C@H]3CO)cc2)cc1	.	0	.	.	.	.	.	.
O=C1C2CCCN2C(c2ccc(Cl)c(Cl)c2)N1c1ccccn1 (centres undefined)	-2	.	4	5	0	-6	.	.
Cc1cccc(N2C(=O)NC(=O)/C(=C/c3ccc(-c4ccc(C(=O)O)c(Cl)c4)o3)C2=O)c1	-22	.	37*	-7	.	-8	-22	14
O=C1NC(=O)N(Cc2ccco2)C(=O)/C1=C/c1ccc(-c2cccc([N+](=O)[O-])c2)o1	1	.	39*	-13	6	-7	66*	18
COC(=O)[C@@H]1N[C@@H]2c3ccc(C4=CCCC4)c(=O)n3C[C@@H]2[C@H]1CO	.	0	.	.	.	.	.	.
COC(=O)[C@@H]1[C@@H](CO)[C@@H]2Cn3c(ccc(/C=C/c4ccccc4)c3=O)[C@H]1N2CC1CCCC1	.	0	.	.	.	.	.	.
O=C(N/N=C/c1c(O)n(CCc2ccc(F)cc2)c(=O)[nH]c1=O)c1ccncc1	-31	0	38*	22	-6	-1	-6	-13
Cc1ccc(/C=C2\C(=O)NC(=O)N(CC3CCCO3)C2=O)s1 (centres undefined)	-3	-1	12	-20	3	3	.	.
CCN(C(=O)Oc1ccccc1)c1ccc(C(O)(C(=O)OC)C(F)(F)F)cc1 (centres undefined)	-28	0	1	-22	-1	-19	.	.
COC(=O)[C@H]1[C@H](CO)[C@H]2Cn3c(cccc3=O)[C@@H]1N2Cc1nccs1	.	0	.	.	.	.	.	.
CCN1C(=O)C(=C/C=C/c2ccco2)C(=O)N(CC)C1=S	-19	0	39*	5	-5	7	75*	6
CCCCCn1c(N)c(C(=O)NCc2cccs2)c2nc3ccccc3nc21	-3	.	-2	-13	10	6	.	.
O=C1NC(=O)N(Cc2ccco2)C(=O)/C1=C\c1cccn1CCOc1ccc(Cl)cc1	-22	0	44*	16	-11	-1	25	-5
CCn1c(O)c(C=Nc2ccc(N3CCOCC3)cc2)c(=O)n(CC)c1=S	1	.	40*	-3	-6	7	-7	-22
CN(C)[C@@H]1C(=O)C(C(N)=O)=C(O)[C@@]2(O)C(=O)C3=C(O)c4c(O)cccc4[C@@](C)(O)[C@H]3[C@H](O)[C@@H]12	-9	0	36*	8	-8	30*!	97*	18
CN1C(=O)C(=Cc2ccc(N3CCCCC3)o2)C(=O)N(C)C1=S	-4	.	8	3	3	-6	.	.
COc1ccc(C#Cc2ccc([C@H]3[C@@H](CO)N4CCCCN(C(=O)Cc5ccccc5)C[C@H]34)cc2)cc1	.	-1	.	.	.	.	.	.
SMILES	DNA FID counter-1	FGF22 binding	NS3 helicase inh	ZTA counter	NR3A LBD binder	EBNA-1 inh	NS3 helicase cf	DNA FID counter-2	others
C=CCN1C(=O)NC(=O)/C(=C\c2ccc(-c3ccccc3[N+](=O)[O-])o2)C1=O	-8	0	8	2	-4	4	.	.
Cc1cc(/C=C2/C(=O)NC(=O)N(Cc3ccco3)C2=O)c(C)n1-c1ccccc1	-23	.	50*	2	-3	0	7	-29
CCCc1cc(=O)oc2cc(OCC(=O)N3CCC(C(=O)O)(c4ccccc4)CC3)ccc12	-23	0	49*	3	-2	0	-24	-26
Cc1ccc(OC(=O)N(C)C[C@@H]2OCc3cnnn3CCCC(=O)N([C@@H](C)CO)C[C@H]2C)cc1	.	0	.	.	.	.	.	.
COc1cccc(N2C(=O)/C(=C/c3ccc(C)o3)C(=O)NC2=S)c1	-17	0	36*	-8	0	-6	59*	-14
CC[n+]1c(/C=C/C=C/c2ccc(N(C)C)cc2)sc2ccccc21	3	-1	48*	164*	-2	105*	107*	36
O=C(c1ccccc1)c1cn(CC(=O)N2CCOCC2)c2ccccc12	-9	.	57*	16	2	9	-7	3
O=c1nc(/C=C/c2ccc(Cl)cc2Cl)cc(C(F)(F)F)[nH]1	-27	0	46*	.	-4	.	70*	-16
COc1ccc(C#Cc2ccc([C@H]3[C@H]4CN(C(=O)Cc5ccncc5)CCCCN4[C@H]3CO)cc2)cc1	.	1	.	.	.	.	.	.
COc1ccc2c(c1)C(c1ccc(N(CCCl)CCCl)cc1)=NCC2	.	0	.	.	0	.	.	.
O=C(Cc1cccnc1)N1CCCCN2[C@H](CO)[C@@H](c3ccc(C#CC4CCCC4)cc3)[C@H]2C1	.	0	.	.	.	.	.	.
COc1ccc(N2C(=O)NC(=O)/C(=C/c3ccc([N+](=O)[O-])s3)C2=O)cc1	-8	0	39*	25	-4	6	50*	0	FID counter DR=i
CN(C)[C@@H]1C(=O)C(C(N)=O)=C(O)[C@@]2(O)C(=O)C3=C(O)c4c(O)ccc(Cl)c4[C@@](C)(O)[C@H]3C[C@@H]12	-10	0	48*	-14	1	-8	7	20
Cc1ccccc1-n1c(O)c(C=Nc2ccc3c(c2)OCO3)c(=O)[nH]c1=O	-12	.	37*	-5	-1	2	-14	1
